ChEMBL document CHEMBL5236609, “Optimization of 1,2,4-Triazole-3-thiones toward Broad-Spectrum Metallo-β-lactamase Inhibitors Showing Potent Synergistic Activity on VIM- and NDM-1-Producing Clinical Isolates” (J Med Chem, 2022)

system: Bacteria; test: Inhibition of bacterial IMP-1 (unknown origin) expressed in Escherichia coli EXPRESS BL21(DE3) assessed as inhibition constant by measuring rate of substrate hydrolysis at 100 uM by UV-visible spectrophotometry relative to control
Outline: (§1)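 Reporter-substrate assay with purified MBL (1–70 nM final) in 50 mM HEPES pH 7.5 at 30 °C. […] Inhibitor 0.5–1000 μM final. Ki derived from the v0/vi vs [I] slope assuming competitive inhibition, or from a Dixon plot. Ki given when inhibition >70%, otherwise % inhibition at 100 μM. Triplicate.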

Row | SMILES | inhibition
1 | O=C(O)[C@H](CCCn1c(-c2ccccc2)n[nH]c1=S)NCc1cc[nH]c1 | < 30%
2 | CC(C)(C)OC(=O)NCCCCn1c(-c2ccccc2)n[nH]c1=S | < 30%
3 | Cc1ccc(C(C)N[C@@H](CCCn2c(-c3ccccc3)n[nH]c2=S)C(=O)O)cc1 (stereo not given in full) | < 30%
4 | O=C(O)[C@H](CCCn1c(-c2ccccc2)n[nH]c1=S)NCc1cncs1 | < 30%
5 | O=C(O)[C@H](CCCn1c(-c2ccccc2)n[nH]c1=S)N(Cc1cn[nH]c1)Cc1c[nH]cn1 | 34%
6 | Cn1cncc1CN[C@@H](CCCn1c(-c2ccccc2)n[nH]c1=S)C(=O)O | < 30%
7 | O=C(O)[C@H](CCCn1c(-c2ccccc2)n[nH]c1=S)NCc1cccc(O)c1O | 32%
8 | O=C(O)[C@H](CCCn1c(-c2ccccc2)n[nH]c1=S)NCc1cccnc1 | < 30%

system: not listed separately; test: Inhibition of bacterial VIM-1 (unknown origin) expressed in Escherichia coli EXPRESS BL21(DE3) assessed as inhibition constant by measuring rate of substrate hydrolysis by UV-visible spectrophotometry; design: species or system Bacteria; outline: as §1

Row | SMILES | Ki
9 | O=C(O)[C@H](CCCn1c(-c2ccccc2)n[nH]c1=S)NCc1cc[nH]c1 | 5 µM
10 | CC(C)(C)OC(=O)NCCCCn1c(-c2ccccc2)n[nH]c1=S | 0.75 µM
11 | Cc1ccc(C(C)N[C@@H](CCCn2c(-c3ccccc3)n[nH]c2=S)C(=O)O)cc1 (stereo not given in full) | 10.8 µM
12 | O=C(O)[C@H](CCCn1c(-c2ccccc2)n[nH]c1=S)N(Cc1cn[nH]c1)Cc1c[nH]cn1 | 4.6 µM
13 | Cn1cncc1CN[C@@H](CCCn1c(-c2ccccc2)n[nH]c1=S)C(=O)O | 9.5 µM
14 | O=C(O)[C@H](CCCn1c(-c2ccccc2)n[nH]c1=S)NCc1cccc(O)c1O | 8.1 µM

system: Bacteria; test: Inhibition of bacterial NDM-1 (unknown origin) expressed in Escherichia coli EXPRESS BL21(DE3) assessed as inhibition constant by measuring rate of substrate hydrolysis at 100 uM by UV-visible spectrophotometry relative to control; outline: as §1

Row | SMILES | inhibition
15 | O=C(O)[C@H](CCCn1c(-c2ccccc2)n[nH]c1=S)NCc1cc[nH]c1 | < 30%
16 | CC(C)(C)OC(=O)NCCCCn1c(-c2ccccc2)n[nH]c1=S | 42%
17 | Cc1ccc(C(C)N[C@@H](CCCn2c(-c3ccccc3)n[nH]c2=S)C(=O)O)cc1 (stereo not given in full) | < 30%
18 | O=C(O)[C@H](CCCn1c(-c2ccccc2)n[nH]c1=S)NCc1cncs1 | < 30%
19 | O=C(O)[C@H](CCCn1c(-c2ccccc2)n[nH]c1=S)N(Cc1cn[nH]c1)Cc1c[nH]cn1 | 37%
20 | Cn1cncc1CN[C@@H](CCCn1c(-c2ccccc2)n[nH]c1=S)C(=O)O | 38%
21 | O=C(O)[C@H](CCCn1c(-c2ccccc2)n[nH]c1=S)NCc1cccc(O)c1O | 37%
22 | O=C(O)[C@H](CCCn1c(-c2ccccc2)n[nH]c1=S)NCc1cccnc1 | < 30%

system: Bacteria; test: Inhibition of bacterial VIM-4 (unknown origin) expressed in Escherichia coli EXPRESS BL21(DE3) assessed as inhibition constant by measuring rate of substrate hydrolysis at 100 uM by UV-visible spectrophotometry relative to control; outline: as §1

Row | SMILES | inhibition
23 | O=C(O)[C@H](CCCn1c(-c2ccccc2)n[nH]c1=S)NCc1cc[nH]c1 | 32%
24 | Cc1ccc(C(C)N[C@@H](CCCn2c(-c3ccccc3)n[nH]c2=S)C(=O)O)cc1 (stereo not given in full) | < 30%
25 | Cn1cncc1CN[C@@H](CCCn1c(-c2ccccc2)n[nH]c1=S)C(=O)O | < 30%
26 | O=C(O)[C@H](CCCn1c(-c2ccccc2)n[nH]c1=S)NCc1cccnc1 | < 30%

system: not listed separately; test: Inhibition of bacterial VIM-4 (unknown origin) expressed in Escherichia coli EXPRESS BL21(DE3) assessed as inhibition constant by measuring rate of substrate hydrolysis by UV-visible spectrophotometry; design: species or system Bacteria; outline: as §1

Row | SMILES | Ki
27 | CC(C)(C)OC(=O)NCCCCn1c(-c2ccccc2)n[nH]c1=S | 3.1 µM
28 | O=C(O)[C@H](CCCn1c(-c2ccccc2)n[nH]c1=S)NCc1cncs1 | 3.4 µM
29 | O=C(O)[C@H](CCCn1c(-c2ccccc2)n[nH]c1=S)N(Cc1cn[nH]c1)Cc1c[nH]cn1 | 2 µM
30 | O=C(O)[C@H](CCCn1c(-c2ccccc2)n[nH]c1=S)NCc1cccc(O)c1O | 4.2 µM

system: Bacteria; test: Inhibition of bacterial VIM-1 (unknown origin) expressed in Escherichia coli EXPRESS BL21(DE3) assessed as inhibition constant by measuring rate of substrate hydrolysis at 100 uM by UV-visible spectrophotometry relative to control; outline: as §1

Row | SMILES | inhibition
31 | O=C(O)[C@H](CCCn1c(-c2ccccc2)n[nH]c1=S)NCc1cncs1 | 60%
32 | O=C(O)[C@H](CCCn1c(-c2ccccc2)n[nH]c1=S)NCc1cccnc1 | 48%

system: Bacteria; test: Inhibition of bacterial VIM-2 (unknown origin) expressed in Escherichia coli EXPRESS BL21(DE3) assessed as inhibition constant by measuring rate of substrate hydrolysis at 100 uM by UV-visible spectrophotometry relative to control; outline: as §1

Row | SMILES | inhibition
33 | O=C(O)[C@H](CCCn1c(-c2ccccc2)n[nH]c1=S)NCc1cc[nH]c1 | < 30%
34 | CC(C)(C)OC(=O)NCCCCn1c(-c2ccccc2)n[nH]c1=S | 53%
35 | Cc1ccc(C(C)N[C@@H](CCCn2c(-c3ccccc3)n[nH]c2=S)C(=O)O)cc1 (stereo not given in full) | 36%
36 | O=C(O)[C@H](CCCn1c(-c2ccccc2)n[nH]c1=S)NCc1cncs1 | 58%
37 | O=C(O)[C@H](CCCn1c(-c2ccccc2)n[nH]c1=S)N(Cc1cn[nH]c1)Cc1c[nH]cn1 | 53%
38 | Cn1cncc1CN[C@@H](CCCn1c(-c2ccccc2)n[nH]c1=S)C(=O)O | 47%
39 | O=C(O)[C@H](CCCn1c(-c2ccccc2)n[nH]c1=S)NCc1cccc(O)c1O | 57%
40 | O=C(O)[C@H](CCCn1c(-c2ccccc2)n[nH]c1=S)NCc1cccnc1 | 47%
